Source: ChEMBL document CHEMBL5260806, “Hydrogen peroxide activated quinone methide precursors with enhanced DNA cross-linking capability and cytotoxicity towards cancer cells” (Eur J Med Chem, 2017)

Columns and labels:
Format in all cases: functional
SK-MEL-5 = assay: Anticancer activity against human SK-MEL-5 cells assessed as cell growth inhibition at 10 uM incubated for 48 hrs by sulforhodamine B assay; details: read-out: GI
Outline: (§1)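 NCI DTP 60-cell-line screen run at National Cancer Institute. Cells grown in RPMI 1640 with 5% fetal bovine serum and 2 mM L-glutamine, seeded at 5,000–40,000 cells/well depending on doubling time. Single-dose screen at 10 µM gives growth percentage; dose-response series gives GI50.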

HT-29 = assay: Anticancer activity against human HT-29 cells assessed as cell growth inhibition at 10 uM incubated for 48 hrs by sulforhodamine B assay; details: read-out: GI
Outline: (§2)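 NCI-60 screen: cell lines grown in RPMI 1640 with 5% FBS and 2 mM L-glutamine, plated in 96-well plates at 5,000–40,000 cells/well depending on doubling time. Each line has one single-dose arm at 10 µM and one dose-response arm giving GI50.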

MDA-MB-435 [1] = assay: Anticancer activity against human MDA-MB-435 cells assessed as cell growth inhibition at 10 uM incubated for 48 hrs by sulforhodamine B assay; details: read-out: GI; outline: as §1
TK-10 = assay: Anticancer activity against human TK-10 cells assessed as cell growth inhibition incubated for 48 hrs by sulforhodamine B assay
A549 [2] = assay: Anticancer activity against human A549 cells assessed as cell growth inhibition at 10 uM incubated for 48 hrs by sulforhodamine B assay; details: read-out: GI; outline: as §2
OVCAR-8 = assay: Anticancer activity against human OVCAR-8 cells assessed as cell growth inhibition incubated for 48 hrs by sulforhodamine B assay; outline: as §1
T47D = assay: Anticancer activity against human T47D cells assessed as cell growth inhibition at 10 uM incubated for 48 hrs by sulforhodamine B assay; details: read-out: GI
NCI-H23 = assay: Anticancer activity against human NCI-H23 cells assessed as cell growth inhibition at 10 uM incubated for 48 hrs by sulforhodamine B assay; details: read-out: GI; outline: as §1
MDA-MB-435 [3] = assay: Anticancer activity against human MDA-MB-435 cells assessed as cell growth inhibition incubated for 48 hrs by sulforhodamine B assay; outline: as §1
IGROV-1 [4] = assay: Anticancer activity against human IGROV-1 cells assessed as cell growth inhibition incubated for 48 hrs by sulforhodamine B assay; outline: as §2
OVCAR-4 = assay: Anticancer activity against human OVCAR-4 cells assessed as cell growth inhibition at 10 uM incubated for 48 hrs by sulforhodamine B assay; details: read-out: GI; outline: as §1
RXF 393 = assay: Anticancer activity against human RXF 393 cells assessed as cell growth inhibition at 10 uM incubated for 48 hrs by sulforhodamine B assay; details: read-out: GI; outline: as §1
MCF7 = assay: Anticancer activity against human MCF7 cells assessed as cell growth inhibition at 10 uM incubated for 48 hrs by sulforhodamine B assay; details: read-out: GI; outline: as §1
PC-3 = assay: Anticancer activity against human PC-3 cells assessed as cell growth inhibition at 10 uM incubated for 48 hrs by sulforhodamine B assay; details: read-out: GI; outline: as §1
NCI-H322M [5] = assay: Anticancer activity against human NCI-H322M cells assessed as cell growth inhibition incubated for 48 hrs by sulforhodamine B assay; outline: as §1
A549 [6] = assay: Anticancer activity against human A549 cells assessed as cell growth inhibition incubated for 48 hrs by sulforhodamine B assay; outline: as §2
786-0 [7] = assay: Anticancer activity against human 786-0 cells assessed as cell growth inhibition incubated for 48 hrs by sulforhodamine B assay; outline: as §2
CCRF-CEM = assay: Anticancer activity against human CCRF-CEM cells assessed as cell growth inhibition incubated for 48 hrs by sulforhodamine B assay; outline: as §2
BT-549 = assay: Anticancer activity against human BT-549 cells assessed as cell growth inhibition at 10 uM incubated for 48 hrs by sulforhodamine B assay; details: read-out: GI; outline: as §2
SF-295 = assay: Anticancer activity against human SF-295 cells assessed as cell growth inhibition incubated for 48 hrs by sulforhodamine B assay; outline: as §1
NCI/ADR-RES [8] = assay: Anticancer activity against human NCI/ADR-RES cells assessed as cell growth inhibition incubated for 48 hrs by sulforhodamine B assay; outline: as §1
CAKI-1 = assay: Anticancer activity against human CAKI-1 cells assessed as cell growth inhibition at 10 uM incubated for 48 hrs by sulforhodamine B assay; details: read-out: GI; outline: as §2
HCT-15 = assay: Anticancer activity against human HCT-15 cells assessed as cell growth inhibition incubated for 48 hrs by sulforhodamine B assay; outline: as §2
KM12 [9] = assay: Anticancer activity against human KM12 cells assessed as cell growth inhibition at 10 uM incubated for 48 hrs by sulforhodamine B assay; details: read-out: GI; outline: as §2
IGROV-1 [10] = assay: Anticancer activity against human IGROV-1 cells assessed as cell growth inhibition at 10 uM incubated for 48 hrs by sulforhodamine B assay; details: read-out: GI; outline: as §2
786-0 [11] = assay: Anticancer activity against human 786-0 cells assessed as cell growth inhibition at 10 uM incubated for 48 hrs by sulforhodamine B assay; details: read-out: GI; outline: as §2
SN12C = assay: Anticancer activity against human SN12C cells assessed as cell growth inhibition at 10 uM incubated for 48 hrs by sulforhodamine B assay; details: read-out: GI
Hs-578T [12] = assay: Anticancer activity against human Hs-578T cells assessed as cell growth inhibition incubated for 48 hrs by sulforhodamine B assay; outline: as §2
RPMI-8226 = assay: Anticancer activity against human RPMI-8226 cells assessed as cell growth inhibition at 10 uM incubated for 48 hrs by sulforhodamine B assay; details: read-out: GI; outline: as §1
MDA-MB-231 = assay: Anticancer activity against human MDA-MB-231 cells assessed as cell growth inhibition at 10 uM incubated for 48 hrs by sulforhodamine B assay; details: read-out: GI; outline: as §1
Hs-578T [13] = assay: Anticancer activity against human Hs-578T cells assessed as cell growth inhibition at 10 uM incubated for 48 hrs by sulforhodamine B assay; details: read-out: GI; outline: as §2
NCI/ADR-RES [14] = assay: Anticancer activity against human NCI/ADR-RES cells assessed as cell growth inhibition at 10 uM incubated for 48 hrs by sulforhodamine B assay; details: read-out: GI; outline: as §1
COLO 205 = assay: Anticancer activity against human COLO 205 cells assessed as cell growth inhibition incubated for 48 hrs by sulforhodamine B assay; outline: as §2
MDA-MB-468 = assay: Anticancer activity against human MDA-MB-468 cells assessed as cell growth inhibition at 10 uM incubated for 48 hrs by sulforhodamine B assay; details: read-out: GI; outline: as §1
NCI-H522 = assay: Anticancer activity against human NCI-H522 cells assessed as cell growth inhibition incubated for 48 hrs by sulforhodamine B assay; outline: as §1
A498 = assay: Anticancer activity against human A498 cells assessed as cell growth inhibition incubated for 48 hrs by sulforhodamine B assay; outline: as §2
LOX IMVI = assay: Anticancer activity against human LOX IMVI cells assessed as cell growth inhibition at 10 uM incubated for 48 hrs by sulforhodamine B assay; details: read-out: GI; outline: as §2
NCI-H460 = assay: Anticancer activity against human NCI-H460 cells assessed as cell growth inhibition incubated for 48 hrs by sulforhodamine B assay; outline: as §1
NCI-H322M [15] = assay: Anticancer activity against human NCI-H322M cells assessed as cell growth inhibition at 10 uM incubated for 48 hrs by sulforhodamine B assay; details: read-out: GI; outline: as §1
NCI-H226 = assay: Anticancer activity against human NCI-H226 cells assessed as cell growth inhibition incubated for 48 hrs by sulforhodamine B assay; outline: as §1
KM12 [16] = assay: Anticancer activity against human KM12 cells assessed as cell growth inhibition incubated for 48 hrs by sulforhodamine B assay; outline: as §2
K562 = assay: Anticancer activity against human K562 cells assessed as cell growth inhibition incubated for 48 hrs by sulforhodamine B assay; outline: as §2

- GI50 (OVCAR-8): 2000 nM
- GI50 (MDA-MB-435 [3]): 2000 nM
- GI50 (NCI-H322M [5]): 2000 nM
- GI50 (A549 [6]): 2000 nM
- GI50 (786-0 [7]): 2000 nM
- GI50 (CCRF-CEM): 2000 nM
- GI50 (HCT-15): 2000 nM
- GI50 (COLO 205): 2000 nM
- GI50 (NCI-H522): 2000 nM
- GI50 (NCI-H460): 2000 nM
- GI50 (NCI-H226): 2000 nM
- GI50 (K562): 2000 nM
Structure (SMILES): COc1cc(CBr)c(B2OC(C)(C)C(C)(C)O2)c(CBr)c1
- inhibition of growth at 10 µM (SK-MEL-5): < 50%
- inhibition of growth at 10 µM (HT-29): < 50%
- inhibition of growth at 10 µM (MDA-MB-435 [1]): < 50%
- GI50 (TK-10): 2000 nM
- inhibition of growth at 10 µM (A549 [2]): < 50%
- inhibition of growth at 10 µM (T47D): < 50%
- inhibition of growth at 10 µM (NCI-H23): < 50%
- GI50 (IGROV-1 [4]): 2000 nM
- inhibition of growth at 10 µM (OVCAR-4): < 50%
- inhibition of growth at 10 µM (RXF 393): < 50%
- inhibition of growth at 10 µM (MCF7): < 50%
- inhibition of growth at 10 µM (PC-3): < 50%
- inhibition of growth at 10 µM (BT-549): < 50%
- GI50 (SF-295): 2000 nM
- GI50 (NCI/ADR-RES [8]): 2000 nM
- inhibition of growth at 10 µM (CAKI-1): < 50%
- inhibition of growth at 10 µM (KM12 [9]): < 50%
- inhibition of growth at 10 µM (IGROV-1 [10]): < 50%
- inhibition of growth at 10 µM (786-0 [11]): < 50%
- inhibition of growth at 10 µM (SN12C): < 50%
- GI50 (Hs-578T [12]): 2000 nM
- inhibition of growth at 10 µM (RPMI-8226): < 50%
- inhibition of growth at 10 µM (MDA-MB-231): < 50%
- inhibition of growth at 10 µM (Hs-578T [13]): < 50%
- inhibition of growth at 10 µM (NCI/ADR-RES [14]): < 50%
- inhibition of growth at 10 µM (MDA-MB-468): < 50%
- GI50 (A498): 2000 nM
- inhibition of growth at 10 µM (LOX IMVI): < 50%
- inhibition of growth at 10 µM (NCI-H322M [15]): < 50%
- GI50 (KM12 [16]): 2000 nM
